Test results as given in ChEMBL document CHEMBL3232842, “Synthesis and pharmacological evaluation of novel limonin derivatives as anti-inflammatory and analgesic agents with high water solubility” (Bioorg Med Chem Lett, 2014).
The source made the active and inactive calls. No cut-off for these calls is given here.

Assays:
[1] = tested on: Mus musculus; test: Analgesic activity in mouse assessed as increase in tail-curl latency time at 100 mg/kg, ig measured after 90 mins by tail-immersion test; type: functional, organism-based; parameters: dose 100 mg/kg
Method in brief: (§1)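 Mice dosed by gavage with 100 mg/kg suspended in 0.5% CMC-Na. Tail-curl latency in the tail-immersion test was recorded before dosing and at 30, 60, 90 and 120 min afterward. Results are given as mean ± SEM (n = 8), with one-way ANOVA against control.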

[2] = tested on: Mus musculus; test: Analgesic activity in mouse assessed as increase in tail-curl latency time at 100 mg/kg, ig measured after 30 to 90 mins by tail-immersion test; type: functional, organism-based; parameters: dose 100 mg/kg; method in brief: as §1
[3] = tested on: Mus musculus; test: Antiinflammatory activity in mouse assessed as inhibition of xylene-induced ear swelling at 100 mg/kg, ig administered 90 mins prior to xylene challenge measured after 30 mins; type: functional; conditions: po, route intragastric
Method in brief: (§2)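 Mice were given compound by gavage as a suspension in 0.5% CMC-Na; the vehicle group got 0.5% CMC-Na. 90 min later, 25 µl xylene was applied to both surfaces of the right ear, with the left ear as control. Mice were killed 30 min later. 8 mm punches were taken from both ears and weighed, and swelling was expressed relative to the left ear weight. Results are mean ± SEM, n = 8.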

[4] = tested on: Mus musculus; test: Antiinflammatory activity in mouse assessed as xylene-induced ear swollen extent at 100 mg/kg, ig administered 90 mins prior to xylene challenge measured after 30 mins (reference value: 132.8 +/-16.3%); type: functional; conditions: route intragastric; method in brief: as §2
[5] = Intrinsic aqueous solubility of the compound; type: physicochemical; conditions: read-out: Intrinsic_solubility
Method in brief: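 Determined on a Gemini Profiler by potentiometric titration (Avdeef–Bucher method), which also gave pKa; logD at pH 7.4.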

[6] = Partition coefficient, log D of the compound at pH 7.4; type: physicochemical; conditions: octanol/water
[7] = Dissociation constant, pKa of the compound; type: physicochemical
[8] = tested on: Mus musculus; test: Analgesic activity in mouse assessed as inhibition of acetic acid-induced writhing at 70 mg/kg, ig administered 1 hr before acetic acid challenge measured after 15 mins; type: functional; conditions: po, route intragastric
Method in brief: (§3)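 Mice dosed by gavage with compound suspended in 0.5% CMC-Na; the model group got vehicle only. 1 h later, 0.7% acetic acid in saline was injected i.p. at 0.1 ml/10 g body weight. Writhes were counted 15 min after the stimulus. Results are mean ± SEM, n = 8.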

[9] = tested on: Mus musculus; test: Analgesic activity in mouse assessed as increase in tail-curl latency time at 100 mg/kg, ig measured after 60 mins by tail-immersion test; type: functional, organism-based; parameters: dose 100 mg/kg; method in brief: as §1
[10] = tested on: Mus musculus; test: Analgesic activity in mouse assessed as inhibition of acetic acid-induced writhing at 200 mg/kg, ig administered 1 hr before acetic acid challenge measured after 15 mins; type: functional; conditions: po, route intragastric; method in brief: as §3
[11] = tested on: Mus musculus; test: Analgesic activity in mouse assessed as increase in tail-curl latency time at 100 mg/kg, ig measured after 30 to 120 mins by tail-immersion test; type: functional, organism-based; parameters: dose 100 mg/kg; method in brief: as §1
[12] = Equilibrium solubility of the compound by classical saturation shake flask method; type: physicochemical
Method in brief: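 Equilibrium solubility measured by the classical saturation shake-flask method.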

[13] = organism: Mus musculus; test: animal or person; conditions: Ear, po, read-out: INH

SMILES	Activity [1]	Activity [2]	inhibition in vivo at 100 mg/kg [3] [%]	Ear swelling extent [4] [%]	solubility [5] [µg/mL]	logD [6]	pKa [7]	inhibition in vivo at 70 mg/kg [8] [%]	Activity [9]	inhibition in vivo at 200 mg/kg [10] [%]	Activity [11]	solubility thermodynamic [12] [µg/mL]	inhibition in vivo at 150 mg/kg [13] [%]
CCN(CC)CCO/N=C1/C[C@H]2C(C)(C)O[C@H]3CC(=O)OC[C@]32[C@H]2CC[C@@]3(C)[C@H](c4ccoc4)OC(=O)[C@H]4O[C@]43[C@]12C.Cl	Active	Active	75.5	32.6	14500	0.26	9.17	80	–	–	–	–	–
CC1(C)O[C@H]2CC(=O)OC[C@]23[C@H]2CC[C@]4(C)C(=CC(=O)O[C@H]4c4ccoc4)[C@]2(C)/C(=N\OCCN2CCOCC2)C[C@@H]13.Cl	–	–	27.6	96.1	2100	2.52	6.84	50	Active	–	–	–	–
CN(C)CCCO/N=C1/C[C@H]2C(C)(C)O[C@H]3CC(=O)OC[C@]32[C@H]2CC[C@@]3(C)[C@H](c4ccoc4)OC(=O)[C@H]4O[C@]43[C@]12C.Cl	–	Active	46.1	71.6	9600	0.37	9.28	64.1	–	–	–	–	–
CC1(C)O[C@H]2CC(=O)OC[C@]23[C@H]2CC[C@@]4(C)[C@H](c5ccoc5)OC(=O)[C@H]5O[C@]54[C@]2(C)/C(=N\OCCN2CCCCC2)C[C@@H]13.Cl	–	Active	54.8	60.1	25300	0.44	8.87	70.5	Active	–	–	–	–
CC(=O)Oc1ccccc1C(=O)O [ASPIRIN]	–	–	–	–	–	–	–	–	–	71.8	–	–	–
CN(C)CCO/N=C1/C[C@H]2C(C)(C)O[C@H]3CC(=O)OC[C@]32[C@H]2CC[C@@]3(C)[C@H](c4ccoc4)OC(=O)[C@H]4O[C@]43[C@]12C.Cl	–	Active	45.5	72.4	17800	0.59	8.78	68.6	–	–	–	–	–
CN(C)CCCO/N=C1/C[C@H]2C(C)(C)O[C@H]3CC(=O)OC[C@]32[C@H]2CC[C@]3(C)C(=CC(=O)O[C@H]3c3ccoc3)[C@]12C.Cl	–	–	26.4	97.8	9400	0.19	9.39	60.7	Active	–	–	–	–
CC1(C)O[C@H]2CC(=O)OC[C@]23[C@H]2CC[C@@]4(C)[C@H](c5ccoc5)OC(=O)[C@H]5O[C@]54[C@]2(C)/C(=N\OCCN2CCOCC2)C[C@@H]13.Cl	–	Active	53	62.4	4500	2.45	6.11	58	–	–	–	–	–
CC1(C)O[C@H]2CC(=O)OC[C@@]23[C@H]1CC(=O)[C@@]1(C)C2=CC(=O)O[C@H](c4ccoc4)[C@]2(C)CC[C@@H]13 [DESOXYLIMONIN]	–	–	15.9	111.7	–	–	–	24.6	–	–	inactive	< 5	–
COc1ccc2cc([C@H](C)C(=O)O)ccc2c1 [NAPROXEN]	–	–	–	–	–	–	–	–	–	–	–	–	36.6
CC1(C)O[C@H]2CC(=O)OC[C@]23[C@H]2CC[C@]4(C)C(=CC(=O)O[C@H]4c4ccoc4)[C@]2(C)/C(=N\OCCN2CCCCC2)C[C@@H]13.Cl	–	–	25.4	99.1	19800	0.81	8.52	44.3	Active	–	–	–	–
CN(C)CCO/N=C1/C[C@H]2C(C)(C)O[C@H]3CC(=O)OC[C@]32[C@H]2CC[C@]3(C)C(=CC(=O)O[C@H]3c3ccoc3)[C@]12C.Cl	–	–	24.6	100.2	28900	0.32	8.88	30	Active	–	–	–	–
CCN(CC)CCO/N=C1/C[C@H]2C(C)(C)O[C@H]3CC(=O)OC[C@]32[C@H]2CC[C@]3(C)C(=CC(=O)O[C@H]3c3ccoc3)[C@]12C.Cl	–	–	18.4	108.2	1900	0.57	9.49	33.2	Active	–	–	–	–
CC1(C)O[C@H]2CC(=O)OC[C@]23[C@H]2CC[C@@]4(C)[C@H](c5ccoc5)OC(=O)[C@H]5O[C@]54[C@]2(C)C(=O)C[C@@H]13 [LIMONIN]	–	–	32.7	89.3	–	–	–	45.9	–	–	–	< 5	–
